Measured values as given in ChEMBL document CHEMBL1137803, “A novel anti-HIV macrocyclic peptide from Palicourea condensata” (J Nat Prod, 2001).
Where a SMILES comes first, the peptide text is derived from it. Bridges are numbered along the chain shown (N, C = ends).

The compounds below were run on Human immunodeficiency virus 1 (assay: Antiviral activity against HIV1 RF infected in human CEM-SS cells assessed as inhibition of virus induced cytopathic effect by XTT assay). Conditions: Human immunodeficiency virus 1, RF.
Format: functional, organism-based
Method in brief: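 HIV-1RF infection of CEM-SS, a human T-lymphoblastoid cell line, in vitro; inhibition of virus-induced cytopathic effects read out and reported as EC50 in µM.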

| SMILES | EC50 |
| --- | --- |
| CC[C@H](C)[C@@H]1NC(=O)[C@@H]2CSSC[C@@H]3NC(=O)[C@H](C(C)C)NC(=O)[C@H](CCCCN)NC(=O)[C@H](CC(N)=O)NC(=O)[C@H](CCCCN)NC(=O)[C@@H]4CSSC[C@H](NC(=O)[C@H](CO)NC(=O)[C@H](CCC(=O)O)NC(=O)CNC(=O)[C@H](CSSC[C@H](NC(=O)CNC(=O)[C@H](CC(C)C)NC(=O)[C@H](C)NC(=O)[C@H](C)NC(=O)[C@H](CO)NC1=O)C(=O)N[C@@H](CO)C(=O)N4)NC(=O)[C@@H]1CCCN1C(=O)[C@H]([C@@H](C)CC)NC(=O)CNC(=O)[C@H](CC(N)=O)NC(=O)[C@H](CCCNC(=N)N)NC(=O)[C@H](Cc1ccc(O)cc1)NC3=O)C(=O)N[C@@H](C(C)C)C(=O)N[C@@H](Cc1c[nH]c3ccccc13)C(=O)N[C@@H]([C@@H](C)CC)C(=O)N1CCC[C@H]1C(=O)N2 [CIRCULIN A] (cyclo(AALGCSCKNKVCYRNGIPCGESCVWIPCIS); disulfide 5-19, 7-23, 12-28) | 50 nM |
| CC[C@H](C)[C@@H]1NC(=O)[C@@H]2CSSC[C@@H]3NC(=O)[C@H](C(C)C)NC(=O)[C@H](CCCCN)NC(=O)[C@H](CC(N)=O)NC(=O)[C@H](CCCCN)NC(=O)[C@@H]4CSSC[C@H](NC(=O)[C@H](CO)NC(=O)[C@H](CCC(=O)O)NC(=O)CNC(=O)[C@H](CSSC[C@H](NC(=O)CNC(=O)[C@H](CC(C)C)NC(=O)[C@H](CC(C)C)NC(=O)[C@H]([C@@H](C)O)NC(=O)[C@H](CO)NC1=O)C(=O)N[C@@H](CO)C(=O)N4)NC(=O)[C@@H]1CCCN1C(=O)[C@H]([C@@H](C)CC)NC(=O)[C@H](C(C)C)NC(=O)CNC(=O)[C@H](CC(N)=O)NC(=O)[C@H](CCCNC(=N)N)NC(=O)[C@H](Cc1ccc(O)cc1)NC3=O)C(=O)N[C@@H](C(C)C)C(=O)N[C@@H](Cc1ccccc1)C(=O)N[C@@H]([C@@H](C)CC)C(=O)N1CCC[C@H]1C(=O)N2 [CIRCULIN B] (cyclo(CGESCVFIPCISTLLGCSCKNKVCYRNGVIP); disulfide 1-17, 5-19, 10-24) | 50 nM |
| CC[C@H](C)[C@@H]1NC(=O)[C@@H]2CSSC[C@@H]3NC(=O)[C@H](C(C)C)NC(=O)[C@H](CCCCN)NC(=O)[C@H](CO)NC(=O)[C@H](CCCCN)NC(=O)[C@@H]4CSSC[C@H](NC(=O)[C@H](CO)NC(=O)[C@H](CCC(=O)O)NC(=O)CNC(=O)[C@H](CSSC[C@H](NC(=O)CNC(=O)[C@H](C)NC(=O)[C@H](C(C)C)NC(=O)[C@H](CO)NC(=O)[C@H]([C@@H](C)O)NC1=O)C(=O)N[C@@H](CO)C(=O)N4)NC(=O)[C@@H]1CCCN1C(=O)[C@H]([C@@H](C)CC)NC(=O)CNC(=O)[C@H](CC(N)=O)NC(=O)[C@H](CCCNC(=N)N)NC(=O)[C@H](Cc1ccc(O)cc1)NC3=O)C(=O)N[C@@H](C(C)C)C(=O)N[C@@H](Cc1ccccc1)C(=O)N[C@@H]([C@@H](C)CC)C(=O)N1CCC[C@H]1C(=O)N2 [CIRCULIN C] (cyclo(AGCSCKSKVCYRNGIPCGESCVFIPCITSV); disulfide 3-17, 5-21, 10-26) | 50 nM |
| CC[C@H](C)[C@@H]1NC(=O)[C@H](CO)NC(=O)[C@H]([C@@H](C)O)NC(=O)[C@H](Cc2ccc(O)cc2)NC(=O)[C@@H]2CSSC[C@@H]3NC(=O)[C@H](C(C)C)NC(=O)[C@H](CCCCN)NC(=O)[C@H](CC(N)=O)NC(=O)[C@H](CCC(=O)O)NC(=O)[C@@H]4CSSC[C@H](NC(=O)[C@H](CO)NC(=O)[C@H](CCC(=O)O)NC(=O)CNC(=O)[C@H](CSSC[C@H](NC(=O)[C@H](CC(N)=O)NC(=O)[C@H](Cc5ccccc5)NC1=O)C(=O)N[C@@H](CCCCN)C(=O)N4)NC(=O)[C@@H]1CCCN1C(=O)[C@H]([C@@H](C)CC)NC(=O)[C@H](CCCCN)NC(=O)[C@H](CC(=O)O)NC(=O)[C@H](Cc1cnc[nH]1)NC(=O)[C@H](Cc1ccc(O)cc1)NC3=O)C(=O)N[C@@H](C(C)C)C(=O)N[C@@H](Cc1c[nH]c3ccccc13)C(=O)N[C@@H]([C@@H](C)CC)C(=O)N1CCC[C@H]1C(=O)N2 [CIRCULIN D] (cyclo(CENKVCYHDKIPCGESCVWIPCYTSIFNCK); disulfide 1-17, 6-22, 13-29) | 50 nM |
| CC[C@H](C)[C@@H]1NC(=O)[C@H](CCCCN)NC(=O)[C@H](CC(=O)O)NC(=O)[C@H](Cc2cnc[nH]2)NC(=O)[C@H](Cc2ccc(O)cc2)NC(=O)[C@@H]2CSSC[C@@H]3NC(=O)[C@@H]4CCCN4C(=O)[C@H]([C@@H](C)CC)NC(=O)[C@H](Cc4c[nH]c5ccccc45)NC(=O)[C@H](C(C)C)NC(=O)[C@@H]4CSSC[C@H](NC(=O)[C@H](CCCCN)NC(=O)[C@H](CSSC[C@H](NC(=O)[C@@H]5CCCN5C1=O)C(=O)NCC(=O)N[C@@H](CCC(=O)O)C(=O)N[C@@H](CO)C(=O)N4)NC(=O)[C@H](CC(N)=O)NC(=O)[C@H](Cc1ccccc1)NC(=O)[C@H](C(C)C)NC(=O)[C@H](CO)NC(=O)[C@H]([C@@H](C)O)NC(=O)[C@H](CC(C)C)NC3=O)C(=O)N[C@@H](CCC(=O)O)C(=O)N[C@@H](CC(N)=O)C(=O)N[C@@H](CCCCN)C(=O)N[C@@H](C(C)C)C(=O)N2 [CIRCULIN E] (cyclo(CENKVCYHDKIPCGESCVWIPCLTSVFNCK); disulfide 1-17, 6-22, 13-29) | 50 nM |
| CC[C@H](C)[C@@H]1NC(=O)[C@H](C)NC(=O)[C@H](C)NC(=O)[C@H](CO)NC(=O)[C@H]([C@@H](C)CC)NC(=O)[C@@H]2CSSC[C@@H]3NC(=O)[C@H](C(C)C)NC(=O)[C@H](CCCCN)NC(=O)[C@H](CC(N)=O)NC(=O)[C@H](CCCCN)NC(=O)[C@@H]4CSSC[C@H](NC(=O)[C@H](CO)NC(=O)[C@H](CCC(=O)O)NC(=O)CNC(=O)[C@H](CSSC[C@H](NC(=O)CNC1=O)C(=O)N[C@@H](CO)C(=O)N4)NC(=O)[C@@H]1CCCN1C(=O)[C@H]([C@@H](C)CC)NC(=O)[C@H](C)NC(=O)[C@H](CCCNC(=N)N)NC(=O)[C@H](Cc1ccc(O)cc1)NC3=O)C(=O)N[C@@H](C(C)C)C(=O)N[C@@H](Cc1c[nH]c3ccccc13)C(=O)N[C@@H]([C@@H](C)CC)C(=O)N1CCC[C@H]1C(=O)N2 [CIRCULIN F] (cyclo(AAIGCSCKNKVCYRAIPCGESCVWIPCIS); disulfide 5-18, 7-22, 12-27) | 50 nM |
| CC[C@H](C)[C@@H]1NC(=O)[C@H](C)NC(=O)[C@H](C)NC(=O)[C@H](CO)NC(=O)[C@H]([C@@H](C)CC)NC(=O)[C@@H]2CSSC[C@@H]3NC(=O)[C@H](C(C)C)NC(=O)[C@H](CCCCN)NC(=O)[C@H](CC(N)=O)NC(=O)[C@H](CCCCN)NC(=O)[C@@H]4CSSC[C@H](NC(=O)[C@H](CO)NC(=O)[C@H](CCC(=O)O)NC(=O)CNC(=O)[C@H](CSSC[C@H](NC(=O)CNC1=O)C(=O)N[C@@H](CO)C(=O)N4)NC(=O)[C@@H]1CCCN1C(=O)[C@H]([C@@H](C)CC)NC(=O)[C@H](C(C)C)NC(=O)CNC(=O)[C@H](CC(N)=O)NC(=O)[C@H](CCCNC(=N)N)NC(=O)[C@H](Cc1ccc(O)cc1)NC3=O)C(=O)N[C@@H](C(C)C)C(=O)N[C@@H](Cc1ccccc1)C(=O)N[C@@H]([C@@H](C)CC)C(=O)N1CCC[C@H]1C(=O)N2 [CYCLOVIOLIN A] (cyclo(AAIGCSCKNKVCYRNGVIPCGESCVFIPCIS); disulfide 5-20, 7-24, 12-29) | 50 nM |
| CC(C)C[C@@H]1NC(=O)[C@H](C(C)C)NC(=O)[C@H](Cc2ccc(O)cc2)NC(=O)[C@@H]2CSSC[C@@H]3NC(=O)[C@H]([C@@H](C)O)NC(=O)[C@@H]4CSSC[C@H](NC(=O)[C@H](C)NC(=O)[C@H]([C@@H](C)O)NC(=O)CNC(=O)[C@H](CC(N)=O)NC(=O)[C@H](CCCCN)NC(=O)[C@H](Cc5ccccc5)NC(=O)[C@H](CSSC[C@H](NC(=O)[C@@H]5CCCN5C1=O)C(=O)N[C@@H](Cc1ccccc1)C(=O)N[C@@H]([C@@H](C)O)C(=O)N[C@@H](C(C)C)C(=O)NCC(=O)N4)NC(=O)[C@H](CCC(N)=O)NC(=O)[C@H](CO)NC(=O)[C@H](CO)NC(=O)[C@H]([C@@H](C)O)NC3=O)C(=O)NCC(=O)N[C@@H](CCC(=O)O)C(=O)N[C@@H](CO)C(=O)N2 [CYCLOVIOLIN B] (cyclo(ACGESCYVLPCFTVGCTCTSSQCFKNGT); disulfide 2-16, 6-18, 11-23) | 50 nM |
| CC[C@H](C)[C@@H]1NC(=O)CNC(=O)[C@H](CC(N)=O)NC(=O)[C@H](CCCNC(=N)N)NC(=O)[C@H](Cc2ccc(O)cc2)NC(=O)[C@@H]2CSSC[C@@H]3NC(=O)[C@@H]4CCCN4C(=O)[C@H]([C@@H](C)CC)NC(=O)[C@H](Cc4ccccc4)NC(=O)[C@H](C(C)C)NC(=O)[C@@H]4CSSC[C@H](NC(=O)[C@H](CO)NC(=O)[C@H](CSSC[C@H](NC(=O)[C@@H]5CCCN5C1=O)C(=O)NCC(=O)N[C@@H](CCC(=O)O)C(=O)N[C@@H](CO)C(=O)N4)NC(=O)CNC(=O)[C@H](C)NC(=O)[C@H](C(C)C)NC(=O)[C@H]([C@@H](C)O)NC(=O)[C@H]([C@@H](C)O)NC(=O)[C@H](CC(C)C)NC3=O)C(=O)N[C@@H](CCCCN)C(=O)N[C@@H](CC(N)=O)C(=O)N[C@@H](CCCCN)C(=O)N[C@@H](C(C)C)C(=O)N2 [CYCLOVIOLIN C] (cyclo(AGCSCKNKVCYRNGIPCGESCVFIPCLTTV); disulfide 3-17, 5-21, 10-26) | 50 nM |
| CC[C@H](C)[C@@H]1NC(=O)[C@H](C)NC(=O)[C@H](C)NC(=O)[C@H](CO)NC(=O)[C@H]([C@@H](C)CC)NC(=O)[C@@H]2CSSC[C@@H]3NC(=O)[C@H](C(C)C)NC(=O)[C@H](CCCCN)NC(=O)[C@H](CC(N)=O)NC(=O)[C@H](CCCCN)NC(=O)[C@@H]4CSSC[C@H](NC(=O)[C@H](CO)NC(=O)[C@H](CCC(=O)O)NC(=O)CNC(=O)[C@H](CSSC[C@H](NC(=O)CNC1=O)C(=O)N[C@@H](CO)C(=O)N4)NC(=O)[C@@H]1CCCN1C(=O)[C@H](Cc1ccccc1)NC(=O)CNC(=O)[C@H](CC(N)=O)NC(=O)[C@H](CCCNC(=N)N)NC(=O)[C@H](Cc1ccc(O)cc1)NC3=O)C(=O)N[C@@H](C(C)C)C(=O)N[C@@H](Cc1ccccc1)C(=O)N[C@@H]([C@@H](C)CC)C(=O)N1CCC[C@H]1C(=O)N2 [CYCLOVIOLIN D] (cyclo(AAIGCSCKNKVCYRNGFPCGESCVFIPCIS); disulfide 5-19, 7-23, 12-28) | 50 nM |
